Screening data: PubChem BioAssay, several laboratories
Rpn11 inh – Rpn11 (PSMD14) deubiquitinase inhibitors, primary screen, biochemical, fluorescence polarization, uHTS. 26S proteasome non-ATPase regulatory subunit 14 (Homo sapiens), O00487. human 26S proteasome, Ub4-pepOG fluorescence polarization; 20S core pre-blocked with epoxomicin. inhibition, % at 20 µM. 0.59% of 360,000 active. AID 588493, 2011;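 active = inhibition at 20 µM, scaled to each plate's controls, above about 33%, limit read from the data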
CSN inh – inhibitors of CSN-mediated cullin deneddylation, primary screen, biochemical, fluorescence polarization, uHTS; COP9 signalosome complex subunit 5 (Homo sapiens), Q92905; Purified CSN, SCF-Nedd8-OG deneddylation; inhibition, % at 12.5 µM; 0.38% of 360,000 active; AID 651999, 2013;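 active = pattern-corrected inhibition above about 35%, with an unprinted fluorescence ratio check between 0.5 and 1.5, limit read from the data, passing the limit was not always enough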;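 note: 0% = enzyme with substrate and 100% = substrate without enzyme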
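Test system: Human Csn5 produced in HEK293T cells | Compound: 12.5 µM single point | Times: 90 min, room temperature | Signal: Fluorescence polarization readout | Read-out basis: % inhibition of substrate cleavage by Csn5 | Controls: no-enzyme wells high, enzyme-with-substrate wells low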
HNF4A DNA FP – change in binding of human HNF4A to DNA, primary screen, biochemical, fluorescence polarization, FITC-DNA; 1 h; Hepatocyte nuclear factor 4-alpha (Homo sapiens), P41235; 0.3% of 360,000 active; activity change, % at 10 µM; in the data active = activity change above about 30%, passing the limit was not always enough
PP1 counter – PP1-alpha phosphatase inhibitors, primary screen, counter-screen for PP5 inhibitor project, biochemical, fluorescence, OMFP substrate, single point; purified PP1alpha; inhibition, % at 6.7 µM; 0.9% of 320,000 active; AID 2235, 2010;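 active = inhibition above the mean inhibition of all tested compounds plus 3 SD, computed separately for each screening campaign, cut at about 15% in these data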
Target sequence (P62136 whole entry, looked up): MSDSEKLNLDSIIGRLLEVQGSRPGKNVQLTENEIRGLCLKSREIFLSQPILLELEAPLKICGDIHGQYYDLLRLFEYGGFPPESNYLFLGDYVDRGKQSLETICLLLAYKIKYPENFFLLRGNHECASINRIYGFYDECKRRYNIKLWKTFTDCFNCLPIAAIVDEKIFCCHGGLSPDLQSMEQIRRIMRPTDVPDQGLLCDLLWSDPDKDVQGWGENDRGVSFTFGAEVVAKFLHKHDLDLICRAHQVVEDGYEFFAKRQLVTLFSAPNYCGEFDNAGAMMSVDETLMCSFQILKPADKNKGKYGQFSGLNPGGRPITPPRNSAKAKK
NadD block – inhibitors of S. aureus NadD, primary screen, biochemical, colorimetric, uHTS | Nicotinate-nucleotide adenylyltransferase NadD (Staphylococcus aureus N315) | inhibition, % at 20 µM | 0.78% of 360,000 active | AID 602399, 2012 | purified NadD enzyme, colorimetric absorbance read-out; in the data active = inhibition above about 26%
TPT1 inhibitor – Candida albicans TPT1 enzyme inhibitors, primary screen, biochemical, fluorescence polarization; recombinant caTPT1, FP RNA substrate dephosphorylation; tRNA 2'-phosphotransferase TPT1 (Candida albicans SC5314); inhibition, % at 5 µM; 0.81% of 300,000 active;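 active = inhibition above the mean of all tested compounds plus 3 SD, set per screening campaign, cut at about 24% in these data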;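 note: plate controls were DMSO alone for no effect and ferristatin control at 100 nM for full effect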
Active calls of the source: *; / = no result given; + = active, no number. Sampled rows, rich in hits. Any-hit rate of the full collection: about 2.7%.

SMILES	Rpn11 inh	CSN inh	HNF4A DNA FP	PP1 counter	NadD block	TPT1 inhibitor
COCCCNC(=O)c1cc2cc(Br)ccc2oc1=O	4	5	3	-4	-3	-1
CN1C[C@@H]2C(c3ccc(Cl)nc3)C3(c4ccc(C#N)cc4)CC2(C3)[C@H]1c1ccccc1 (some centres undefined)	-7	3	8	7	7	-2
COc1cc2ccccc2cc1C(=O)Nc1ccc(Cc2ccncc2)cc1	1	6	2	16*	4	0
CCOc1ncccc1C(=O)Nc1c(C)n(C)n(-c2ccccc2)c1=O	1	0	4	-3	-5	-1
CC1(c2cccc(Br)c2)NC(=O)N(CC(=O)Nc2ccc(F)cc2)C1=O (centres undefined)	7	2	3	1	-7	-2
Cn1c(CNC(=O)c2ccco2)nnc1SCC(=O)Nc1ccc(Cl)cc1	-2	-2	-1	4	-2	0
c1ccc(C2=Nn3c(nnc3-c3cc(-c4ccccc4)n[nH]3)SC2)cc1	-2	0	2	13	20	-4
O=c1oc(/C=C/c2ccco2)nc2sc3c(c12)CCC3	2	42*	-11	-2	11	0
CC1(Oc2ccc(CC#N)cc2)CCN(Cc2ccccc2OC(F)F)C1 (centres undefined)	-6	3	3	/	-1	/
CCOC(=O)c1nnn2c1nc(SCC(C)=O)c1ccccc12	-8	-2	0	-2	-2	0
CC1(c2ccc(Cl)cc2)NC(=O)N(CC(=O)Nc2ccc(F)cc2)C1=O (centres undefined)	2	0	-1	0	-4	-1
CCCCOc1cccc(C(=O)Nc2ccc(S(=O)(=O)Nc3nnc(CC)s3)cc2)c1	4	3	-2	15*	10	-1
O=C(O)c1cc(/C=N\O)ccc1OCc1ccccc1	-2	1	4	-2	4	-6
Cc1cc(C)cc(C(=O)NC(CC(N)=O)c2ccc(N3CCC(Cc4ccccc4)CC3)c([N+](=O)[O-])c2)c1 (centres undefined)	7	-3	-2	7	0	-1
Cc1noc(C)c1C(=O)OCC(=O)NCc1ccc(Cl)cc1	0	2	1	-2	-3	/
O=C1NC[C@H](CC2CCCCC2)N(CCc2cc(C(F)(F)F)cc(C(F)(F)F)c2)C1=O	/	48*	-2	/	7	/
CC(=O)c1cccc(NC(=O)C2CCCN2S(=O)(=O)c2cccs2)c1 (centres undefined)	-11	-3	0	/	0	/
CCOC(=O)C1=C(C)NC(=O)NC1c1ccc(NC(C)=O)cc1 (centres undefined)	4	0	6	1	-1	2
CCN1CCCC1CNC(=O)c1cc([N+](=O)[O-])c(N(C)C)cc1OC (centres undefined)	3	2	-3	5	-6	3
CN(Cc1ccccc1)C(=O)c1ncn2c1C(=O)N(C)CC2	-4	-3	3	/	1	/
CC(OC(=O)c1cccc(Cl)c1)C(=O)NC1CCCCC1C (centres undefined)	2	57*	6	-6	-3	0
C/C(=N\NC(=O)c1nnn(-c2nonc2N)c1CN(C)c1ccccc1)c1ccccc1O	-6	7	1	0	36*	1
O=C(N/N=C/c1ccc2c(c1)OCO2)c1ccc(COCC(F)(F)C(F)F)cc1	42*	-2	0	-2	-4	0
CSc1nnc(C2CCN(CC(=O)Nc3ccccc3N3CCOCC3)CC2)n1C(C)C	7	-5	0	0	6	-4
COc1cc(/C=N/N=C(/N)c2nonc2N)cc(Br)c1OCc1ccccc1C	4	-5	3	0	6	0
SMILES	Rpn11 inh	CSN inh	HNF4A DNA FP	PP1 counter	NadD block	TPT1 inhibitor
O=C(NCc1cc(C(F)(F)F)ccc1Cl)c1cccc2c1C(=O)c1ccc(N3CCCCC3)cc1S2(=O)=O	/	55*	73	/	24	/
O=c1c(-c2nnc(SCc3ccc(Cl)cc3Cl)o2)cccn1Cc1ccccc1	-17	-2	-4	16*	20	4
CCN=C1S/C(=C\c2cn(CC(=O)NCc3ccco3)c3ccccc23)C(=O)N1CC	36	4	14	15*	4	10
CCOc1ccc(CCNC(=O)C2CCCN(S(=O)(=O)N3CC(C)CC(C)C3)C2)cc1OCC (centres undefined)	6	-5	0	-2	-1	4
CCOC(=O)COc1ccc(Br)cc1/C=C/c1[nH]c(=O)[nH]c(=O)c1[N+](=O)[O-]	-7	39*	-3	4	1	2
c1ccc(Oc2nnc(-c3cccs3)c3ccccc23)cc1	2	-13	4	16*	5	1
Cc1cc(C)c(NC(=O)CSc2nc3ccc(NC(=O)CSc4nnnn4-c4ccccc4)cc3s2)c(C)c1	13	1	1	4	28	-1
N#CC1=C(c2ccc(-c3ccccc3)cc2)COC1=O	40*	16	8	5	25	17
CCOc1ccc(/C(O)=C2/C(=O)C(=O)N(c3ccccn3)C2c2ccc(F)cc2)c(C)c1 (centres undefined)	2	2	-1	14	13	-4
COc1cccc(N=Nc2c(N)[nH]n3c(=O)cc(-c4ccccc4)nc23)c1	-4	-1	-6	0	42*	-3
COC(=O)c1ccc(C)c(NC(=O)CCSc2ccc(Cl)cc2)c1	-2	5	95*	2	-11	-4
COc1ccc(OC)c(C2C(C(=O)c3cc4ccccc4o3)=C(O)C(=O)N2c2cc(C)on2)c1 (centres undefined)	5	-1	-2	21*	16	-4
CCNC(=O)C1CCCN(C(=O)c2ccc(C(=O)OC)cc2)CC1 (centres undefined)	0	-5	3	/	4	/
Nc1[nH]n2c(=O)c3c(nc2c1N=Nc1ccc(Cl)cc1)CCCC3	10	2	2	5	32*	1
Cc1cc(C(=O)CCC(=O)N(C)CC(=O)Nc2ccccc2Br)c(C)s1	4	54*	6	-3	-7	-3
O=C(CC1CC1)Nc1ccc2c(c1)[C@@H]1C[C@H](CC(=O)NC3CCCC3)O[C@@H](CO)[C@@H]1O2	-4	5	0	/	2	/
